Data on 25 compounds can be found in ChEMBL document CHEMBL1134384, “Development of new carboxylic acid-based MMP inhibitors derived from functionalized propargylglycines” (J Med Chem, 2001).

One series deals with Stromelysin-1 (Homo sapiens, UniProt P08254). The series is described as follows: Inhibitory activity against human matrix metalloprotease-3 (MMP-3) ([…]).
In another series the target is T1, Interstitial collagenase (Homo sapiens, UniProt P03956).
T1 sequence (P03956 whole entry): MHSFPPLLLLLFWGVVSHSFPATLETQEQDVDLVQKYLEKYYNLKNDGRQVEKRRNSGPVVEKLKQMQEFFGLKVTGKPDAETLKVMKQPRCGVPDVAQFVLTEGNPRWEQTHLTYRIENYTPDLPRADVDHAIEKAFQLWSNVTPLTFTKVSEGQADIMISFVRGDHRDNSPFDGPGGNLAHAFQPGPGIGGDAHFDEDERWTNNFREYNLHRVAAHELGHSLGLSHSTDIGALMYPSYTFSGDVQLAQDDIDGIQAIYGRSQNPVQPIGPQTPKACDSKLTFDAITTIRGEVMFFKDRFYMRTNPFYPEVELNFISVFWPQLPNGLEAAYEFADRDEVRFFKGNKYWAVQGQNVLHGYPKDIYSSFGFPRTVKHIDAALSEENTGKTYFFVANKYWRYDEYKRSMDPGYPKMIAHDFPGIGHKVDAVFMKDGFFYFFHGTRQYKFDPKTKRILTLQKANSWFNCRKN
In words: Inhibitory activity against human matrix metalloprotease-1 in quenched fluorescence assay at […]. An outline of the steps:
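Quenched fluorescence assay using truncated human recombinant enzymes expressed in E. coli, at final concentrations of 8 nM for MMP-1 and 16 nM for MMP-3. Substrate was Mca-Pro-Leu-Gly-Leu-Dpa-Ala-Arg-NH₂ at 4 μM, at 25 °C, in 50 mM Tris pH 7.5, 0.2 M NaCl, 5 mM CaCl₂, 0.02% Brij-35. Fluorescence (ex 328/em 393 nm) was read kinetically for 30 min. Eight inhibitor concentrations were tested and IC50 was fitted from Vi/V0.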

For series [1], the target named is 72 kDa type IV collagenase (Homo sapiens, UniProt P08253). In words: Inhibitory activity against matrix metalloprotease-2 (MMP-2) in quenched fluorescence assay at […]. In outline: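 Full-length human recombinant proMMP-2 from CHO cells was activated with 1 mM APMA for 45 min and used at 1 nM final. Cleavage of 4 μM Mca-Pro-Leu-Gly-Leu-Dpa-Ala-Arg-NH₂ was followed at 25 °C in Tris pH 7.5/NaCl/CaCl₂/Brij-35 buffer, with fluorescence read kinetically for 30 min. IC50 came from 8 inhibitor concentrations.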
72 kDa type IV collagenase, sequence (P08253 whole entry): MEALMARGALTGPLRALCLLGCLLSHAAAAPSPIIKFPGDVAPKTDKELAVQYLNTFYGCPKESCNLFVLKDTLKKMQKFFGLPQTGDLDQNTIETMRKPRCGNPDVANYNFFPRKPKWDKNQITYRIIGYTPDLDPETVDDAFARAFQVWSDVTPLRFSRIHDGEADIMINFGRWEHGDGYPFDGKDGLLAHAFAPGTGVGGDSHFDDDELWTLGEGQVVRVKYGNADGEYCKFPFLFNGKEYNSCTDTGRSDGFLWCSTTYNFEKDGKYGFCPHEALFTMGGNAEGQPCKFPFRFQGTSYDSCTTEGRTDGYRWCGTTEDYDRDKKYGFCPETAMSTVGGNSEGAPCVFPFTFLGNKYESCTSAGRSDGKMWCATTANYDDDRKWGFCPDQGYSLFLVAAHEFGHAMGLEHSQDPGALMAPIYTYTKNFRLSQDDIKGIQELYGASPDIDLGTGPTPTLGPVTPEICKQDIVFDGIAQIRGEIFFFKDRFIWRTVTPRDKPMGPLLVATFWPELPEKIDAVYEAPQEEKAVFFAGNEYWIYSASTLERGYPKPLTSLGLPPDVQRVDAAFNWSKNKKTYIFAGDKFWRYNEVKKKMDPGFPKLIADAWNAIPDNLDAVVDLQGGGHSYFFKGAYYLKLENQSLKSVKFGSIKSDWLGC

For series [2], the target named is T2, Collagenase 3 (Homo sapiens, UniProt P45452). In words: Inhibitory activity against human matrix metalloprotease-13 in quenched fluorescence assay at pH 7.4.
The nature of series [3]: Half life was determined in fasted rats using cassette dosing technique. The conditions noted are these: rat, in vivo. The class given is ADME, organism-based. In outline: (§1)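 Fasted rats (n = 3/4) received cassette doses of 4–5 compounds per experiment at 1–5 mg/kg of each inhibitor. Each study included a control compound previously characterized in a single-compound experiment, to validate the data set and detect problems such as saturation of elimination.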

Series [4] in a line: Bioavailability in rat (fasted) using cassette dosing. The series is classed as ADME, organism-based. The conditions noted are these: in vivo. An outline of the steps:
as §1

Series [5] in a line: Solubility was determined at a pH of […]. The class given is physicochemical. The conditions noted are these: pH 7.
The target of series [6] is T2, Collagenase 3. In words: Inhibition of human matrix metalloprotease-13 at pH 7.4.

The structures appear in SMILES notation. ≈ marks a conversion by molar mass, not a printed value.

Stromelysin-1, sequence (P08254 whole entry): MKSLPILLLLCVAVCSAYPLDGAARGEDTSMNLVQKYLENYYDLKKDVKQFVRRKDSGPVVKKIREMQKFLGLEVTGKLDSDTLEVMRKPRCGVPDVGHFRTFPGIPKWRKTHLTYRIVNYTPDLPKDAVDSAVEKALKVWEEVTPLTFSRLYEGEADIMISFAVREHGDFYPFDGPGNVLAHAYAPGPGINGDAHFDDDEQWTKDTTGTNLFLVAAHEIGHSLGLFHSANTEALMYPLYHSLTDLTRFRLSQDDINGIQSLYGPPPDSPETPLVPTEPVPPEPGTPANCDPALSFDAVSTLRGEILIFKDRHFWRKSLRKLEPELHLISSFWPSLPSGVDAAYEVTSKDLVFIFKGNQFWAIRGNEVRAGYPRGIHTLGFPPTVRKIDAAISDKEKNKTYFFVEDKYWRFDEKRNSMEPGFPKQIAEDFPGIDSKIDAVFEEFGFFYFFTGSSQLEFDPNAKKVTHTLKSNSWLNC

Regarding `COCC#CCC(NS(=O)(=O)c1ccc(NC(=O)N2CCOCC2)cc1)C(=O)O` (centres undefined), the IC50 against Stromelysin-1 is above 10 µM; on Interstitial collagenase, above 10 µM; in series [1], 2770 nM; against Collagenase 3 [2] it was above 10000 nM.
In series [3], `COc1ccc(C#Cc2ccc(S(=O)(=O)NC(CC#Cc3ccccc3)C(=O)O)cc2)cc1` (centres undefined) gave a half-life of 42 min. For the same compound, the bioavailability in series [4] came out at 26%. In series [5], this compound yielded a solubility of 20 µg/mL (≈ 43.5 µM). Besides, the IC50 at Stromelysin-1 is 4.36 µM; at Interstitial collagenase, above 10 µM; in series [1], 9 nM; at Collagenase 3 [2] it was 35 nM.
For the compound `COCCOCOCC#CCC(NS(=O)(=O)c1ccc(-c2ccc(OC)cc2)cc1)C(=O)O` (centres undefined), the IC50 against Stromelysin-1 was determined as 2.34 µM; on Interstitial collagenase, 6.51 µM; in series [1], 33 nM; against Collagenase 3 [2] it was 88 nM.
On to `O=C(Nc1ccc(S(=O)(=O)NC(CC#CCN2CCOCC2)C(=O)O)cc1)c1ccc(Br)cc1` (centres undefined), for which the concentration in solution in series [5] (solubility) was 4400 µg/mL (≈ 7990 µM). Besides, the IC50 was 17.4 µM at Stromelysin-1, above 10 µM against Interstitial collagenase, 12 nM in series [1] and 344 nM against Collagenase 3 [2].
In series [3], `COc1ccc(C#Cc2ccc(S(=O)(=O)NC(CC#CCN3CCOCC3)C(=O)O)cc2)cc1` (centres undefined) showed a half-life of 216 min. In series [4], this compound showed a bioavailability of 12%. This compound showed a solubility in series [5] of 151000 µg/mL (≈ 313000 µM). Further, the IC50 against Stromelysin-1 amounted to 6.6 µM; in series [1] it was 28 nM.
In series [3], `COc1ccc(-c2ccc(S(=O)(=O)NC(CC#Cc3ccccc3)C(=O)O)cc2)cc1` (centres undefined) showed a half-life of 102 min. Also, the bioavailability in series [4] was 49%. The amount in solution in series [5] (solubility) came to 20 µg/mL (≈ 45.9 µM). For the same compound, the IC50 against Stromelysin-1 stood at 2.28 µM; against Interstitial collagenase it was 2 µM; in series [1] it was 12 nM; against Collagenase 3 [2] it was 21 nM.
As for `COc1ccc(C#Cc2ccc(S(=O)(=O)NC(CC#Cc3ccccc3)C(=O)O)s2)cc1` (centres undefined), the IC50 stood at 10.1 µM against Stromelysin-1, 46 nM in series [1] and 145 nM at Collagenase 3 [6].
For the compound `COc1ccc(-c2ccc(S(=O)(=O)NC(CC#Cc3cccc(N4CCOCC4)c3)C(=O)O)cc2)cc1` (centres undefined), the half-life in series [3] is 6 min. In series [4], this compound came in with a bioavailability of 7%. The same compound showed a solubility in series [5] of 580 µg/mL (≈ 1110 µM). Moreover, the IC50 on Stromelysin-1 came out at 3.52 µM; against Interstitial collagenase it was 3.66 µM; in series [1] it was 16 nM; at Collagenase 3 [2], 24 nM.
Take `CSc1ccc(-c2ccc(S(=O)(=O)NC(CC#Cc3ccccc3)C(=O)O)cc2)cc1` (centres undefined): the IC50 against Stromelysin-1 amounted to 3.4 µM; against Interstitial collagenase it was 0.631 µM; in series [1], 6 nM; against Collagenase 3 [2], 16 nM.
`COc1ccc(-c2ccc(S(=O)(=O)NC(CC#Cc3ccccc3)C(=O)O)s2)cc1` (centres undefined) returned a solubility in series [5] of 30 µg/mL (≈ 67.9 µM). In addition, the IC50 against Stromelysin-1 came to 1.32 µM; at Interstitial collagenase it was 3.25 µM; in series [1] it was 20 nM.
On to `O=C(Nc1ccc(S(=O)(=O)NC(CC#Cc2ccccc2)C(=O)O)cc1)c1ccc(Cl)cc1` (centres undefined), for which the concentration for half-maximal inhibition (IC50) at Stromelysin-1 is 3.57 µM; against Interstitial collagenase, above 10 µM; in series [1], 6 nM; against Collagenase 3 [2] it was 127 nM.
With `CO[C@H](C#Cc1ccccc1)C(NS(=O)(=O)c1ccc(-c2ccc(SC)cc2)cc1)C(=O)O` (some centres undefined), the solubility in series [5] stood at 120 µg/mL (≈ 249 µM). Besides, the IC50 came to 5.1 µM on Stromelysin-1, 3.4 µM on Interstitial collagenase, 8 nM in series [1] and 33 nM on Collagenase 3 [2].
As to `O=C(O)C(CC#Cc1ccccc1)NS(=O)(=O)c1ccc(-c2ccc(Oc3ccccc3)cc2)cc1` (centres undefined), the IC50 against Stromelysin-1 is 4.56 µM; at Interstitial collagenase, above 10 µM; in series [1] it was 1470 nM; on Collagenase 3 [2], 2150 nM.
For `COCC#CCC(NS(=O)(=O)c1ccc(NC(=O)c2ccc(Br)cc2)cc1)C(=O)O` (centres undefined) the same measures were 8.62 µM, above 10 µM, 6 nM and 270 nM.
As for `COCC#CCC(NS(=O)(=O)c1ccc(-c2ccc(Br)cc2)cc1)C(=O)O` (centres undefined), in series [5], the solubility was found to be 12000 µg/mL (≈ 26500 µM). For the same compound, the half-maximal inhibitory concentration (IC50) against Stromelysin-1 came out at 3.33 µM; against Interstitial collagenase, 24.8 µM; in series [1], 17 nM; against Collagenase 3 [2], 147 nM.
In turn, `COCC#CCC(NS(=O)(=O)c1ccc(NC(=O)c2ccc(OC)cc2)cc1)C(=O)O` (centres undefined) registered a solubility in series [5] of 3200 µg/mL (≈ 7170 µM). In addition, the values for the IC50 (against Stromelysin-1; against Interstitial collagenase; in series [1]) were 9 µM, above 10 µM and 8 nM, respectively.
In series [5], `O=C(O)C(CC#Cc1ccccc1)NS(=O)(=O)c1ccc(-c2ccc3c(c2)OCO3)cc1` (centres undefined) had a solubility of 80 µg/mL (≈ 178 µM). Moreover, the IC50 came out at 5.44 µM on Stromelysin-1, 10.3 µM against Interstitial collagenase, 29 nM in series [1] and 104 nM at Collagenase 3 [2].
Turning to `O=C(Nc1ccc(S(=O)(=O)NC(CC#CCOc2ccccc2)C(=O)O)cc1)c1ccc(Br)cc1` (centres undefined), the concentration in solution in series [5] (solubility) came to 50 µg/mL (≈ 89.7 µM). The IC50 against Stromelysin-1 is 2.85 µM; on Interstitial collagenase, above 10 µM; in series [1] it was 9 nM.
`COc1ccc(-c2ccc(S(=O)(=O)NC(C(=O)O)[C@@H](C#Cc3ccccc3)OC)cc2)cc1` (some centres undefined): the IC50 is 3.7 µM against Stromelysin-1, 4.2 µM against Interstitial collagenase, 31 nM in series [1] and 81 nM against Collagenase 3 [2].
As for `COCC#CCC(NS(=O)(=O)c1ccc(-c2ccc(OC)cc2)cc1)C(=O)O` (centres undefined), in series [5], the concentration in solution (solubility) was 5800 µg/mL (≈ 14400 µM). Moreover, the IC50 on Interstitial collagenase turned out to be 6.15 µM; in series [1], 20 nM; on Collagenase 3 [2], 76 nM.
As for `COc1ccc(S(=O)(=O)c2ccc(S(=O)(=O)NC(CC#Cc3ccccc3)C(=O)O)s2)cc1` (centres undefined), the IC50 against Stromelysin-1 was above 10 µM; on Interstitial collagenase it was above 10 µM; in series [1], above 10000 nM; against Collagenase 3 [2], above 10000 nM.
Take `COCCOc1ccc(-c2ccc(S(=O)(=O)NC(CC#Cc3ccccc3)C(=O)O)cc2)cc1` (centres undefined): the half-inhibitory concentration (IC50) is 2.43 µM against Stromelysin-1, above 10 µM on Interstitial collagenase, 26 nM in series [1] and 50 nM against Collagenase 3 [2].
In turn, `COc1ccc(C(=O)Nc2ccc(S(=O)(=O)NC(CC#CCOc3ccccc3)C(=O)O)cc2)cc1` (centres undefined) showed a solubility in series [5] of 410 µg/mL (≈ 806 µM). For the same compound, the IC50 on Stromelysin-1 is 3.92 µM; on Interstitial collagenase, above 10 µM; in series [1] it was 9 nM; against Collagenase 3 [2], 226 nM.
`O=C(O)C(CC#CCN1CCCC1)NS(=O)(=O)c1ccc(-c2ccccc2)cc1` (centres undefined): the IC50 was above 10 µM on Stromelysin-1, above 10 µM on Interstitial collagenase, 380 nM in series [1] and 3050 nM on Collagenase 3 [2].
Regarding `COc1ccc(-c2ccc(S(=O)(=O)NC(C(=O)O)[C@@H](C#Cc3ccccc3)OCc3ccccc3)cc2)cc1` (some centres undefined), the IC50 against Stromelysin-1 was 4.27 µM; on Interstitial collagenase it was above 10 µM; in series [1] it was 8 nM; against Collagenase 3 [2] it was 14 nM.
